Measured values as given in ChEMBL document CHEMBL1145497, “A novel Giardia lamblia nitroreductase, GlNR1, interacts with nitazoxanide and other thiazolides” (Antimicrob Agents Chemother, 2007).
Activity calls are given as the source filed them. The calls are words filed in the database; no cut-off is given here.

Tests used:
[1] = system: Giardia intestinalis; test: Growth inhibition of Giardia lamblia; format: functional, organism-based; settings: Giardia duodenalis
[2] = system: Giardia duodenalis; test: Inhibition of Giardia lamblia recombinant nitroreductase 1 (EAA43030.1) expressed in Escherichia coli at 5 uM
Procedure, shortened: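 Six-His-tagged recombinant enzyme expressed in E. coli (1 mM IPTG, 3.5 h) and Ni-column purified. Photometric NADH-oxidation assay in 50 mM Tris-Cl pH 7.0 with 25 μM dinitrotoluene substrate, 0.15 mM NADH final, and inhibitors at 5 μM against a DMSO control. After 5 min preincubation, A340 was read over 0–20 min. Activity came from the linear slope as μkat/g protein; triplicate, mean ± SE.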

[3] = system: Giardia intestinalis; test: Reduction of GDH expression level in Giardia lamblia trophozoites at 25 uM after 3 hrs by RT-PCR assay; format: functional, organism-based; settings: Giardia duodenalis
Procedure, shortened: (§1)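 G. lamblia WB clone C6 trophozoites grown anaerobically in modified TYI-S-33 to near confluence, exposed to compound at 25 μM (DMSO control) for 3 h, then harvested. RNA extracted with DNase I digestion; transcript levels of GlNR1, GlGDH1 and GlACT1 quantified by real-time RT-PCR.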

[4] = system: Giardia intestinalis; test: Reduction of nitroreductase 1 expression level in Giardia lamblia trophozoites at 25 uM after 3 hrs by RT-PCR assay; format: functional, organism-based; settings: Giardia duodenalis; procedure, shortened: as §1
[5] = Inhibition of Giardia lamblia recombinant nitroreductase 1 (EAA43030.1) expressed in Escherichia coli; design: species or system Giardia duodenalis
Procedure, shortened: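 His6-tagged recombinant GlNR1 from IPTG-induced E. coli, Ni-column purified. Photometric NADH oxidation assay in 50 mM Tris-Cl pH 7.0 with dinitrotoluene substrate, 0.15 mM NADH final, 5 min preincubation, A340 read over 0–20 min.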

[6] = system: Giardia intestinalis; test: Reduction of ACT1 expression level in Giardia lamblia trophozoites at 25 uM after 3 hrs by RT-PCR assay; format: functional, organism-based; settings: Giardia duodenalis; procedure, shortened: as §1

SMILES	Activity [1]	inhibition [2]	Activity [3]	Activity [4]	Ki [5]	Activity [6]	Activity [2]
COc1cccc(C(=O)Nc2ncc([N+](=O)[O-])s2)c1O	Active	> 75%					
CC(=O)Oc1ccccc1C(=O)Nc1ncc([N+](=O)[O-])s1 [NITAZOXANIDE]	Active	> 75%	Active	Active	300 nM	Active	
CC(=O)Oc1c(C)cccc1C(=O)Nc1ncc([N+](=O)[O-])s1	Active	> 75%					
O=C(Nc1ncc([N+](=O)[O-])s1)c1ccccc1O	Active	> 75%					
Cc1ncc([N+](=O)[O-])n1CCO							inactive
